Screening data from PubChem BioAssay.
Casp6 inh = blocks human caspase-6 cleavage activity; inhibition, % at 12.5 µM; purified caspase-6, Z-VEID-R110 cleavage fluorescence; 350,000 tested, 0.53% active; AID 686996;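 active = mean inhibition across replicates at least about 35%, with every replicate also reaching that limit, limit read from the data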;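 also: 0% = median of neutral control wells and 100% = no fluorescence left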
Target sequence (P55212 24-179 limits assumed): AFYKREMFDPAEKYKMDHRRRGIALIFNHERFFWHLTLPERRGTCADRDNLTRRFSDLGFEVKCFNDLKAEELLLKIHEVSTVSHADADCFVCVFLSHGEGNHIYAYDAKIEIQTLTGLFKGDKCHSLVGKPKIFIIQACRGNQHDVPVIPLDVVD
Target sequence (P55212 194-293 limits assumed): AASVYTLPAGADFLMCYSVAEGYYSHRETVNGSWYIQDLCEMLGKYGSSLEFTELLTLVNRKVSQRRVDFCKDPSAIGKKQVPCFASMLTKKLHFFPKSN
NSD2 HMT inh = inhibitors of human histone methyltransferase NSD2 | O96028 | NSD2 peptide methylation, AlphaScreen, 120 min | inhibition, % at 12.5 µM | 310,000 tested, 0.54% active; in the data active = inhibition above about 50%
MBD2 inh = blocks human MBD2 binding to methylated DNA. Q9UBB5. TR-FRET, MBD2 binding to methylated oligonucleotide. AID 686964. inhibition, % at 4.4 µM. 370,000 tested, 0.31% active; in the data active = inhibition above about 13%
TDP2 absorb = blocks human TDP2 phosphodiesterase activity; O95551; recombinant TDP2, T5PNP hydrolysis, p-nitrophenol absorbance 415 nm; inhibition, % at 12.8 µM; 370,000 tested, 0.34% active; AID 720702;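 active = inhibition above the mean of all tested compounds plus 3 SD, set per campaign, cut at about 25% in these data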;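 also: 0% = DMSO with enzyme and 100% = buffer with substrate but no TDP2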
Target sequence (O95551 whole entry, looked up): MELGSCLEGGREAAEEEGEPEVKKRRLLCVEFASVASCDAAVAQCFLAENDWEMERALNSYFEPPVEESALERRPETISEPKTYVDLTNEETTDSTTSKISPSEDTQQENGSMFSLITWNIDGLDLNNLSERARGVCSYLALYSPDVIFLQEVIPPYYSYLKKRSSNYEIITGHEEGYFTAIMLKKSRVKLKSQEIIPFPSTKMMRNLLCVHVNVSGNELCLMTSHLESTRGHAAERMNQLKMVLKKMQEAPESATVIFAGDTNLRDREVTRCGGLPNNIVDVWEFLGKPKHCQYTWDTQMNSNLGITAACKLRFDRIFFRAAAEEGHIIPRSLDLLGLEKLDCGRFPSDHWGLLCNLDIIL
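System – recombinant human TDP2 · Quantity – TDP2 enzyme at 120 nM final · Doses – single concentration, 12.8 µM nominal, with 1% DMSO · Incubation – 2 h at 37 °C · Measured by – epi absorbance of p-nitrophenol freed from T5PNP by hydrolysis · Read-out – % inhibition relative to enzyme-containing and enzyme-free wells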
LEDGF integ inh = blocks HIV-1 LEDGF/p75-dependent DNA integration | 370,000 tested, 0.64% active | inhibition, % at 3.7 µM | AID 743269 | TR-FRET IN-LEDGF/p75 DNA integration, Eu/Cy5;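 active = inhibition above the screen-wide mean plus 3 SD, cut at about 13% in these data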;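 also: signal is the Cy5 over europium emission ratio at 671 and 618 nm; 0% = plate median of compound wells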
UHRF1 binding = UHRF1 methyl-DNA binding inhibition | Q96T88 | UHRF1 binding to methylated oligo, TR-FRET | inhibition, % at 4.4 µM | 370,000 tested, 0.75% active | AID 687016; in the data active = inhibition above about 21%;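 also: UHRF1 SRA domain binding a hemimethylated CpG hairpin DNA probe; 0% = median of test compound wells and 100% = reference inhibitor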
* = called active by the depositor; x = no result given. Most compounds without a hit are left out; they make up all but 1.9% or so of the library.

SMILES | Casp6 inh | NSD2 HMT inh | MBD2 inh | TDP2 absorb | LEDGF integ inh | UHRF1 binding
Cc1sc2nc(SCC(=O)OC(C)C)n(C)c(=O)c2c1C | x | -2 | -2 | 2 | 0 | 2
CN1CCCCN2[C@H](CO)[C@@H](c3ccc(-c4ccc(F)cc4)cc3)[C@H]2C1 | 3 | x | x | x | x | x
O=C(Nc1ccccc1)N1CC(=O)N2[C@@H](CO)[C@@H](c3ccc(C#CC4CC4)cc3)[C@@H]2C1 | 2 | x | x | x | x | x
C=CCc1ccc(OCCN2CCc3ccccc3C2)c(OC)c1 | -7 | 13 | 5 | -11 | -4 | 29*
Cn1nc(-c2ccccc2)cc1NC(=O)Nc1ccc(C(C)(C)C)cc1 | -5 | 2 | 8 | -2 | 2 | 29*
O=C(COC(=O)c1ccc([N+](=O)[O-])o1)Nc1ccc2c(c1)OC(F)(F)O2 | 56* | 5 | 2 | 6 | 0 | -2
Cc1ccccc1-c1nc2c3ccccc3nc(=S)n2[nH]1 | 0 | 3 | 0 | -10 | 4 | -1
COCC#Cc1cnc2c(c1)C(=O)N([C@H](C)CO)C[C@H](C)[C@@H](CN(C)C(=O)Nc1ccccc1F)O2 | 0 | x | x | x | x | x
Cc1ccc(/C=C2\SC(=S)N(Cc3ccccc3)C2=O)o1 | x | 1 | -4 | -3 | 0 | 0
C[C@H]1CN([C@@H](C)CO)C(=O)c2cc(C#CCN(C)C)cnc2O[C@H]1CN(C)C(=O)c1ccc2c(c1)OCO2 | 57* | x | x | x | x | x
Cc1cccc(Sc2ccc([N+](=O)[O-])cc2[N+](=O)[O-])n1 | -2 | 6 | -2 | -8 | -2 | 28*
CC1(C)CC(=O)C=C(C#CC2CC2)C1 | 1 | x | 6 | 2 | -1 | 23*
CCOC(=O)N1CCN(S(=O)(=O)c2ccc(C(=O)Nc3nnc(CSC)o3)cc2)CC1 | x | -2 | 0 | 1 | 0 | 31*
CN(C)c1ccc2c(c1)[C@@H]1C[C@@H](CC(=O)NCc3ccccn3)O[C@@H](CO)[C@@H]1O2 | 40* | x | x | x | x | x
Cc1ccccc1CNC(=O)CCn1nc(C)c2c(C)n(-c3ccccc3)nc2c1=O | 3 | -6 | 10 | 1 | 1 | 22*
COc1ccc(S(=O)(=O)Nc2ccc3c(c2)C(=O)N([C@@H](C)CO)C[C@@H](C)[C@@H](CN(C)C(=O)Nc2c(C)noc2C)OCCCC[C@@H](C)O3)cc1 | -2 | x | x | x | x | x
C[C@@H]1CN([C@H](C)CO)C(=O)Cc2cc(NC(=O)C3CCCCC3)ccc2O[C@@H]1CN(C)Cc1ccc(C(=O)O)cc1 | 1 | x | x | x | x | x
CC(C)(C)c1ccc(CC(=O)N2CCC2(C)C(=O)NS(=O)(=O)c2cccc(OC(F)F)c2)cc1 (stereo not drawn) | -1 | 5 | -3 | 8 | 0 | -1
Cc1ccc(NC(=O)c2sc(C)nc2C)c(C)c1 | 51* | -2 | 4 | 8 | -2 | -1
CC1CCN(C2=C(NS(=O)(=O)c3ccccc3)C(=O)c3ccccc3C2=O)CC1 | 11 | 49 | -2 | 0 | 0 | -5
O=[N+]([O-])c1cc2c(cc1/C=N/NS(=O)(=O)c1ccc(Br)cc1)OCO2 | 44* | 15 | 4 | -10 | 5 | -1
C[C@@H]1CN([C@H](C)CO)C(=O)Cc2cc(NC(=O)CCCCCC(=O)Nc3ccccc3N)ccc2O[C@@H]1CN(C)C(=O)Nc1ccccc1 | -3 | x | x | x | x | x
Cc1ccc(CNC(=O)c2c(-c3ccccc3Cl)noc2C)cc1 | -2 | -4 | 0 | 0 | -4 | -1
CCc1nc2c(OCc3ccc(C(=O)OC)cc3)cccn2c1N(C)C(=O)c1ccc(C)cc1 | 39* | 1 | 0 | -2 | -1 | -5
O=C(CN1C(=O)NC2(CCOc3ccccc32)C1=O)c1ccc(Cl)cc1 (stereo not drawn) | 78* | -4 | -1 | 13 | -1 | 0
SMILES | Casp6 inh | NSD2 HMT inh | MBD2 inh | TDP2 absorb | LEDGF integ inh | UHRF1 binding
CC(CNC(=O)c1ccc(OC2CCN(Cc3ccccn3)CC2)cc1)c1ccccc1 (stereo not drawn) | 45* | 2 | 1 | -11 | 1 | -1
COC(=O)[C@@]12C[C@@H](CC(=O)N3CCCCC3)C(=O)N(Cc3cccc4ccccc34)C1=CCC(C)(C)C2 | 0 | x | 1 | -1 | 2 | 0
CN(C)C(=O)c1ccc(-c2ccccc2[C@@H]2[C@@H](C#N)N(C(=O)C3CCCCC3)[C@H]2CO)cc1 | -3 | x | x | x | x | x
CCOc1ccc(CCNC(=O)CN2C(=O)CCSc3ccccc32)cc1OCC | 3 | -1 | 0 | -1 | -6 | -1
Cc1ccc(C)c(NC(=O)CSc2sc3c(O)cc(=O)[nH]c3c2C#N)c1 | 47* | x | 1 | 5 | 3 | 15
COc1ccc(C)cc1-n1c(C)cc(C=O)c1C | 0 | 25 | 0 | -5 | -6 | 5
Cc1cc(NC(=O)CN(C)C)c([N+](=O)[O-])cc1C | 0 | 0 | 1 | 0 | -4 | 42*
CCC(=O)N1CC2(CCN(Cc3ccccc3Cl)CC2)c2c([nH]c3cc(OC)ccc23)[C@@H]1CO | 0 | x | x | x | x | x
Cc1cc2oc(=O)cc(CN3CCCCC3)c2cc1C(C)C | 0 | -2 | 2 | -3 | 2 | 1
CCc1nc2c(OCc3cc(Cl)cc(Cl)c3)cccn2c1N(C)C(=O)c1ccccc1F | -1 | 0 | -1 | 5 | 5 | -6
COc1ccc(-c2cc(C(=O)NNC(=S)NC(=O)c3c(-c4ccccc4)noc3C)[nH]n2)cc1 | 3 | x | 1 | -1 | -11 | 22*
COc1ccc(S(=O)(=O)n2cccc2)cc1 | -1 | -6 | -1 | -5 | -5 | 23*
Cc1ccc2ccccc2[n+]1CCCS(=O)(=O)[O-] | x | 5 | 0 | 12 | 1 | 36*
COc1ccc2c(CC(=O)OCC(=O)N(C)c3c(N)n(Cc4ccccc4)c(=O)[nH]c3=O)coc2c1 | 6 | 16 | 5 | 1 | -1 | 22*
Cn1c(=O)c2cccnc2c(=O)n1C | -2 | 0 | 1 | -8 | -3 | 3
CC(C)(C)C(=O)Nc1ccc(C(=O)Nc2cccc(Oc3ccc(C(=O)O)c(C(=O)O)c3)c2)cc1 | 19 | 5 | 2 | 1 | -1 | 1
COc1ccc(Nc2cccc3ccccc23)cc1 | x | x | 3 | -1 | 3 | 21*
Cc1noc(C)c1NC(=O)Nc1ccc2c(c1)C(=O)N([C@@H](C)CO)C[C@H](C)[C@@H](CN(C)S(=O)(=O)c1ccc(F)cc1)OCCCC[C@H](C)O2 | -1 | x | x | x | x | x
Nc1c(/C=C2/C=CC(=O)C(O)=C2)c(=O)nc2sc(CC(=O)N3CCCC3)nn12 | 48* | 119* | -3 | 0 | 8 | 9
